Source: ChEMBL document CHEMBL1177674, “2-acylamino-4,6-diphenylpyridine derivatives as novel GPR54 antagonists with good brain exposure and in vivo efficacy for plasma LH level in male rats” (Bioorg Med Chem, 2010)

Assays:
[1] = molecular target: T1, KiSS-1 receptor (Homo sapiens, UniProt Q969F8); experiment: Displacement of [125I]metastin from human GPR54 receptor expressed in CHO cells; type: cell-based
Outline: (§1)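 Membranes came from CHO cells stably expressing human or rat GPR54. They were incubated with 135 pM 125I-metastin (40–54) plus compound for 60 min at 25 °C, in Tris binding buffer pH 7.4 with protease inhibitors and 1 mg/ml BSA. Samples were filtered through PEI-pretreated GF/C filters, buffer-washed, and the bound radioactivity was counted.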

[2] = Lipophilicity, log D at pH 7.4; type: physicochemical; conditions: buffer
[3] = molecular target: KiSS-1 receptor (Rattus norvegicus, UniProt Q924U1); experiment: Displacement of [125I]metastin from rat GPR54 receptor expressed in CHO cells; type: cell-based; outline: as §1
[4] = test system: Caco-2; experiment: Ratio of permeability from basolateral to apical side to apical to basolateral side of human Caco-2 cells; type: ADME, cell-based
Outline: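 Caco-2 monolayers were grown to confluence on collagen-coated polycarbonate Transwell membranes. Assay buffer was HBSS with 10 mmol/L HEPES, 15 mmol/L glucose and 1% BSA, pH 7.3–7.5. Compound was dosed apically or basolaterally at 37 °C, 5% CO2. Receivers were sampled at 1 and 2 h and donors at 2 h, in duplicate. A cell-free membrane corrected for nonspecific binding. The B-to-A/A-to-B ratio was derived.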

[5] = molecular target: T1, KiSS-1 receptor; experiment: Antagonist activity at human GPR54 receptor assessed as inhibition of metastin-induced calcium mobilization; type: functional
Outline: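 Cells in MEM with 10% dFBS, penicillin and streptomycin, plated at 30,000 cells/well and cultured overnight. Loaded 60 min at 37 °C in Hepes-buffered saline (pH 7.4) containing 0.1% BSA, Fluo-3AM, 1.25 mM probenecid and 0.04% Pluronic F-127. Washed at 37 °C in the same buffer with BSA and probenecid. Ca²⁺ mobilization read on FLIPR.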

[6] = test system: Rattus norvegicus; experiment: Decrease in leutinizing hormone level in castrated Wistar rat plasma at 0.22 mg/kg, iv for 5 times with 10 mins interval measured after 60 mins postdose by radioimmunoassay; type: functional; parameters: scale not given: the % may be the effect or the level left
Outline: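 Male Wistar rats, 11 weeks old, were castrated 7 days before testing. Compound was suspended at […] in 20% DMSO-40% PEG400. It was given at 0.22 mg/kg (0.8 ml/kg) via jugular catheter five times at 10 min intervals, for 1.1 mg/kg total. Vehicle served as control; n = 8 per group. Blood was drawn before dosing and at 25–180 min, then aprotinin–EDTA plasma was prepared. Values are means SE of eight.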

T1 sequence (Q969F8 whole entry): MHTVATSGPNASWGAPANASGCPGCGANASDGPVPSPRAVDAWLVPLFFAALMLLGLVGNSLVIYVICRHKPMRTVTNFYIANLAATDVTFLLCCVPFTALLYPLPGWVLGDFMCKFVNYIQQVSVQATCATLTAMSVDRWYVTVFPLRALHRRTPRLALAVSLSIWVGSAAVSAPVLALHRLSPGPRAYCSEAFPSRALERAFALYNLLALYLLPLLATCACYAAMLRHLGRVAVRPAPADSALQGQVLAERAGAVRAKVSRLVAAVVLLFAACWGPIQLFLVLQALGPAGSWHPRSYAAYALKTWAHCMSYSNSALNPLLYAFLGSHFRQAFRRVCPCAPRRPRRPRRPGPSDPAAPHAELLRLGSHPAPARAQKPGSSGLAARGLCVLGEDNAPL
KiSS-1 receptor (Rattus norvegicus, UniProt Q924U1), sequence (Q924U1 whole entry): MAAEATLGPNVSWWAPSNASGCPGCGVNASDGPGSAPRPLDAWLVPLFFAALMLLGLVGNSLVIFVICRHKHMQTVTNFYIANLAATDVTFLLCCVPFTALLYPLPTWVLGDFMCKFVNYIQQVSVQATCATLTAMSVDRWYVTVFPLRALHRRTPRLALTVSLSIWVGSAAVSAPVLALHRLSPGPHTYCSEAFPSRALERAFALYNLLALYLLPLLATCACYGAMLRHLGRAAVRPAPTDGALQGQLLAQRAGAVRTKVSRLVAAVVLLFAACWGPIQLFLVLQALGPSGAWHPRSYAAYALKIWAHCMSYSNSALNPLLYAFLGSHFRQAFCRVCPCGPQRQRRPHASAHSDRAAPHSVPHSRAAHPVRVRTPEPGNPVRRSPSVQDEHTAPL

SMILES	IC50 [1] [nM]	logD [2]	also measured
CN1CCN(Cc2cccc(-c3cc(-c4ccc(F)cc4O)nc(NC(=O)c4ccco4)c3C#N)c2)CC1	18	–	–
CCNC(CC)CC(=O)Nc1cccc(-c2cc(-c3ccc(F)cc3O)nc(NC(=O)c3ccco3)c2C#N)c1 (racemic)	8	–	–
N#Cc1c(-c2cccc(CN3CCCNCC3)c2)cc(-c2ccc(F)cc2O)nc1NC(=O)c1ccco1	25	–	–
CNCCC(=O)Nc1cccc(-c2cc(-c3ccc(F)cc3O)nc(NC(=O)c3ccco3)c2C#N)c1	4.6	2.13	IC50 [3]: 20 nM
N#Cc1c(-c2cccc(NC(=O)CC3CCCCN3)c2)cc(-c2ccc(F)cc2O)nc1NC(=O)c1ccco1 (racemic)	14	–	–
CCN(CC)CC(=O)Nc1cccc(-c2cc(-c3ccc(F)cc3O)nc(NC(=O)c3ccco3)c2C#N)c1	30	–	–
N#Cc1c(-c2cccc(N3CCCNCC3)c2)cc(-c2ccc(F)cc2O)nc1NC(=O)c1ccco1	7.3	–	–
CCN1CCN(Cc2cccc(-c3cc(-c4ccc(F)cc4O)nc(NC(=O)c4ccco4)c3C#N)c2)CC1	20	–	–
CN(C)CC(=O)Nc1cccc(-c2cc(-c3ccccc3O)nc(NC(=O)c3cccs3)c2C#N)c1	180	3.07	Ratio [4]: 1
CN1CCN(c2cccc(-c3cc(-c4ccc(F)cc4O)nc(NC(=O)c4ccco4)c3C#N)c2)CC1	15	–	–
N#Cc1c(-c2cccc(NC(=O)[C@H]3CCCN3)c2)cc(-c2ccc(F)cc2O)nc1NC(=O)c1ccco1	16	–	–
CCN(CC)C(C)CC(=O)Nc1cccc(-c2cc(-c3ccc(F)cc3O)nc(NC(=O)c3ccco3)c2C#N)c1 (racemic)	17	–	–
CNCC(=O)Nc1cccc(-c2cc(-c3ccc(F)cc3O)nc(NC(=O)c3ccco3)c2C#N)c1	8.4	2.66	IC50 [3]: 26 nM
N#Cc1c(-c2cccc(NC(=O)CN)c2)cc(-c2ccc(F)cc2O)nc1NC(=O)c1ccco1	4.1	–	–
CC(C)NC(C)CC(=O)Nc1cccc(-c2cc(-c3ccc(F)cc3O)nc(NC(=O)c3ccco3)c2C#N)c1 (racemic)	9.7	–	–
CCN(CC)CCC(=O)Nc1cccc(-c2cc(-c3ccc(F)cc3O)nc(NC(=O)c3ccco3)c2C#N)c1	16	–	–

SMILES	IC50 [1] [nM]	logD [2]	also measured
CCNC(C)CC(=O)Nc1cccc(-c2cc(-c3ccc(F)cc3O)nc(NC(=O)c3ccco3)c2C#N)c1 (racemic)	10	–	–
CCN1CCN(c2cccc(-c3cc(-c4ccc(F)cc4O)nc(NC(=O)c4ccco4)c3C#N)c2)CC1	11	4.1	IC50 [3]: 47 nM; Ratio [4]: 1
N#Cc1c(-c2cccc(N3CCNCC3)c2)cc(-c2ccc(F)cc2O)nc1NC(=O)c1ccco1	3.6	2.72	IC50 [5]: 930 nM; Activity [6]: 32%; IC50 [3]: 15 nM; Ratio [4]: 1.2
CN(C)CCC(=O)Nc1cccc(-c2cc(-c3ccc(F)cc3O)nc(NC(=O)c3ccco3)c2C#N)c1	10	2.95	IC50 [3]: 47 nM; Ratio [4]: 4.3
CCC(CC(=O)Nc1cccc(-c2cc(-c3ccc(F)cc3O)nc(NC(=O)c3ccco3)c2C#N)c1)N(CC)CC (racemic)	22	–	–
CCN(C)CCC(=O)Nc1cccc(-c2cc(-c3ccc(F)cc3O)nc(NC(=O)c3ccco3)c2C#N)c1	10	–	–
CN(C)CC(=O)Nc1cccc(-c2cc(-c3ccc(F)cc3O)nc(NC(=O)c3ccco3)c2C#N)c1	12	3.31	IC50 [3]: 130 nM; Ratio [4]: 1.4
CN1CCC[C@H]1CC(=O)Nc1cccc(-c2cc(-c3ccc(F)cc3O)nc(NC(=O)c3ccco3)c2C#N)c1	18	–	–
N#Cc1c(-c2cccc(NC(=O)CN3CCCC3)c2)cc(-c2ccc(F)cc2O)nc1NC(=O)c1ccco1	15	–	–
N#Cc1c(-c2cccc(CN3CCNCC3)c2)cc(-c2ccc(F)cc2O)nc1NC(=O)c1ccco1	9.7	–	–
CN(C)CCNC(=O)c1cccc(-c2cc(-c3ccc(F)cc3O)nc(NC(=O)c3ccco3)c2C#N)c1	20	–	–
CN(C)CCN(C)c1cccc(-c2cc(-c3ccc(F)cc3O)nc(NC(=O)c3ccco3)c2C#N)c1	30	–	–
CC(CC(=O)Nc1cccc(-c2cc(-c3ccc(F)cc3O)nc(NC(=O)c3ccco3)c2C#N)c1)N(C)C (racemic)	18	–	–
N#Cc1c(-c2cccc(NC(=O)C[C@@H]3CCCN3)c2)cc(-c2ccc(F)cc2O)nc1NC(=O)c1ccco1	7.9	2.29	IC50 [3]: 26 nM
N#Cc1c(-c2cccc(NC(=O)CCN)c2)cc(-c2ccc(F)cc2O)nc1NC(=O)c1cccs1	–	2.14	Ratio [4]: 49
N#Cc1c(-c2cccc(NC(=O)C[C@H]3CCCN3)c2)cc(-c2ccc(F)cc2O)nc1NC(=O)c1ccco1	10	2.13	IC50 [3]: 38 nM
